Laboratory results published in ChEMBL document CHEMBL3259700, “2-Amino-1,3,4-thiadiazoles in the 7-hydroxy-N-neopentyl spiropiperidine indolinyl series as potent P2Y1 receptor antagonists” (Bioorg Med Chem Lett, 2014).
pIC50, pKi: −log10 of the molar value.

What was measured:
[1] = Antiplatelet activity in human platelet-rich plasma assessed as inhibition of ADP-induced platelet aggregation in presence of 10 uM ADP
[2] = Antiplatelet activity in human platelet-rich plasma assessed as inhibition of ADP-induced platelet aggregation in presence of 2.5 uM ADP
[3] = Volume of distribution at steady state in rat at 0.5 mg/kg, iv and 0.5 mg/kg, po; type: ADME, organism-based; conditions: in vivo, read-out: Vdss
In short: (§1)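 Cassette PK in rats, 0.5 mg/kg iv and 0.5 mg/kg p.o., vehicle 70% water, 10% ethanol, 10% cremophor, 10% N,N-dimethylacetamide; plasma trough concentrations taken 24 h after iv and p.o. dosing.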

[4] = Oral bioavailability in rat at 0.5 mg/kg; type: ADME, organism-based; conditions: in vivo; in short: as §1
[5] = Clearance in rat at 0.5 mg/kg, iv and 0.5 mg/kg, po; type: ADME, organism-based; conditions: in vivo; in short: as §1
P2Y purinoceptor 1 [6] = molecular target: T1, P2Y purinoceptor 1 (Homo sapiens, UniProt P47900); test: Displacement of [33P]2-MeS-ADP from human cloned P2Y1 receptor expressed in HEK293 cells by SPA analysis; type: cell-based
[7] = Metabolic stability in rat liver microsomes assessed as compound remaining after 10 mins; type: ADME; conditions: read-out: Stability
In short: (§2)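 Test compound incubated 10 min with 0.5 µM rat or human liver microsomes; percentage of parent remaining measured.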

[8] = Trough plasma concentration in rat at 0.5 mg/kg, po after 24 hrs; type: ADME, organism-based; parameters: dose 0.5 mg/kg, route oral; conditions: read-out: Cmin; in short: as §1
[9] = Metabolic stability in human liver microsomes assessed as compound remaining after 10 mins; type: ADME; conditions: read-out: Stability; in short: as §2
[10] = Trough plasma concentration in rat at 0.5 mg/kg, iv after 24 hrs; type: ADME, organism-based; parameters: dose 0.5 mg/kg, route intravenous; conditions: read-out: Cmin; in short: as §1
[11] = Half life in rat at 0.5 mg/kg, iv and 0.5 mg/kg, po; type: ADME, organism-based; conditions: in vivo; in short: as §1
[12] = Total AUC in rat at 0.5 mg/kg, iv; type: ADME, organism-based; parameters: time AUCmax, dose 0.5 mg/kg, route intravenous; conditions: in vivo; in short: as §1
P2Y purinoceptor 1 [13] = molecular target: T1, P2Y purinoceptor 1; test: Inhibition of P2Y1 receptor in human washed platelets assessed as decrease in 2-methylthio-ADP-induced calcium signal transduction pathway activation by FLIPR assay; type: functional

T1 sequence (P47900 whole entry): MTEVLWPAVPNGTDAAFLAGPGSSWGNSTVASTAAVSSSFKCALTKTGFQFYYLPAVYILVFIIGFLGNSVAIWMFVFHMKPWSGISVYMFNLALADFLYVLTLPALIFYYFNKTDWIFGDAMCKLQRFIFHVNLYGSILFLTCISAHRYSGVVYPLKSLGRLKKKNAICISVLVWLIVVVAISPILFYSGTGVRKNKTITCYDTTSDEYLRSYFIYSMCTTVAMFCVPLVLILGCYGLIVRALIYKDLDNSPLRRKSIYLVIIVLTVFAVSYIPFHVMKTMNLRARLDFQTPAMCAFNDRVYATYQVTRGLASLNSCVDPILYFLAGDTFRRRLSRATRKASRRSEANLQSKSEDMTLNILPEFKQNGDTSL

Compound	pIC50 [1]	pKi (P2Y purinoceptor 1 [6])	pIC50 (P2Y purinoceptor 1 [13])	also measured
CC(C)(C)c1ccccc1Oc1ncccc1NC(=O)Nc1ccc(OC(F)(F)F)cc1	4.96			
CC(C)(C)c1ccccc1Oc1ncccc1Nc1nnc(-c2ccc(C(F)(F)F)cc2)s1				pIC50 [2]: 5.12
CN(C)CC(C)(C)COc1cccc(-c2sc(Nc3cccnc3Oc3ccccc3C(C)(C)C)nc2C(F)(F)F)c1	4.24			pIC50 [2]: 5.28
CC(C)(C)CN1CCC2(CC1)CN(c1ccccc1NC(=O)Nc1nc3ccc(Cl)nc3s1)c1c(O)ccc(Cl)c12	6.89	8.10		Vd [3]: 5.4 L/kg; bioavailability [4]: 36%; clearance [5]: 0.6 L/h/kg; remaining at 10 min [7]: 86%; concentration at 24 h [8]: 0.0041 µM; remaining at 10 min [9]: 100%; concentration at 24 h [10]: 0.01 µM; half-life [11]: 9.9 h; AUC [12]: 1.33 µM·h
CC(C)(C)CN1CCC2(CC1)CN(c1ccccc1Nc1nnc(-c3ccccc3)s1)c1c(O)ccc(C(F)(F)F)c12	6.00	8.02	9.72	
CC(C)(C)CN1CCC2(CC1)CN(c1ccccc1Nc1nc(-c3ccccc3)ns1)c1c(O)ccc(Cl)c12	5.27		8.19	
CC(C)(C)CN1CCC2(CC1)CN(c1ccccc1Nc1nnc(-c3ccccc3)o1)c1c(O)ccc(Cl)c12	< 5.00	8.21	7.31	
CC(C)(C)CN1CCC2(CC1)CN(c1ccccc1Nc1cc(-c3ccccc3)on1)c1c(O)ccc(Cl)c12	5.05			
CC(C)(C)CN1CCC2(CC1)CN(c1ccccc1Nc1nc(-c3ccccc3)cs1)c1c(O)ccc(Cl)c12	< 5.00	7.70	7.27	
CC(C)(C)CN1CCC2(CC1)CN(c1ccccc1Nc1ncc(-c3ccccc3)s1)c1c(O)ccc(Cl)c12	5.43	7.77	8.64	
Cc1ccc(-c2ccc(Nc3ccccc3N3CC4(CCN(CC(C)(C)C)CC4)c4c(Cl)ccc(O)c43)nc2)cc1	< 5.00	6.46		
CC(C)(C)CN1CCC2(CC1)CN(c1ccccc1Nc1ccc(-c3ccccc3)nn1)c1c(O)ccc(Cl)c12	< 4.40	6.29		
CC(C)(C)CN1CCC2(CC1)CN(c1ccccc1Nc1cnc(-c3ccccc3)cn1)c1c(O)ccc(Cl)c12	< 4.40	7.31		
CC(C)(C)CN1CCC2(CC1)CN(c1ccccc1Nc1nnc(-c3ccc(C(F)(F)F)cc3)s1)c1c(O)ccc(C(F)(F)F)c12	6.35		10.10	Vd [3]: 6 L/kg; bioavailability [4]: 22%; clearance [5]: 0.24 L/h/kg; remaining at 10 min [7]: 87%; concentration at 24 h [8]: 0.012 µM; remaining at 10 min [9]: 86%; concentration at 24 h [10]: 0.046 µM; half-life [11]: 24 h; AUC [12]: 4.63 µM·h
CC(C)(C)CN1CCC2(CC1)CN(c1ccccc1Nc1nnc(-c3ccc(C(C)(C)C)cc3)s1)c1c(O)ccc(C(F)(F)F)c12	6.06		9.68	Vd [3]: 1.2 L/kg; bioavailability [4]: 14%; clearance [5]: 0.108 L/h/kg; remaining at 10 min [7]: 84%; concentration at 24 h [8]: 0.0036 µM; remaining at 10 min [9]: 82%; concentration at 24 h [10]: 0.054 µM; half-life [11]: 13 h; AUC [12]: 6.96 µM·h
CC(C)(C)CN1CCC2(CC1)CN(c1ccccc1Nc1nnc(-c3ccc(C(C)(C)C)cc3)s1)c1c(O)ccc(C#N)c12	5.92	8.01	9.47	
COC(=O)c1ccc(O)c2c1C1(CCN(CC(C)(C)C)CC1)CN2c1ccccc1Nc1nnc(-c2ccc(C(C)(C)C)cc2)s1	6.08		9.49	
CC(C)(C)CN1CCC2(CC1)CN(c1ccccc1Nc1nnc(-c3ccc(OC(F)(F)F)cc3)s1)c1c(O)ccc(F)c12	5.80	8.28	8.57	
CC(C)(C)CN1CCC2(CC1)CN(c1ccccc1Nc1nnc(-c3ccc(OC(F)(F)F)cc3)s1)c1c(O)ccc(Cl)c12	6.05		9.20	Vd [3]: 2.1 L/kg; bioavailability [4]: 28%; clearance [5]: 0.126 L/h/kg; remaining at 10 min [7]: 94%; concentration at 24 h [8]: 0.03 µM; remaining at 10 min [9]: 99%; concentration at 24 h [10]: 0.095 µM; half-life [11]: 12 h; AUC [12]: 6.21 µM·h
CC(C)(C)CN1CCC2(CC1)CN(c1ccccc1Nc1nnc(-c3ccccc3Cl)s1)c1c(O)ccc(Cl)c12	4.96		8.01	
CC(C)(C)CN1CCC2(CC1)CN(c1ccccc1Nc1nnc(-c3cccc(Cl)c3)s1)c1c(O)ccc(Cl)c12	5.59		8.44	
CC(C)(C)CN1CCC2(CC1)CN(c1ccccc1Nc1nnc(-c3ccc(Cl)cc3)s1)c1c(O)ccc(Cl)c12	5.89		8.80	
CC(C)(C)CN1CCC2(CC1)CN(c1ccccc1Nc1nnc(-c3cnccn3)s1)c1c(O)ccc(Cl)c12	6.03		8.82	remaining at 10 min [7]: 37%
Cc1cc(-c2nnc(Nc3ccccc3N3CC4(CCN(CC(C)(C)C)CC4)c4c(Cl)ccc(O)c43)s2)n(C)n1	6.05		9.70	remaining at 10 min [7]: 75%
